Activity and Stability data for one compound are collected here from ChEMBL document CHEMBL1250420, “Identification of chalcones as in vivo liver monofunctional phase II enzymes inducers” (Bioorg Med Chem, 2010).

Structures are written as SMILES. The source made the active and inactive calls. The calls are words filed in the database; no cut-off is given here.

The subject of one series is MCF7. The series is described as follows: Cytotoxicity against human MCF7 cells. It is filed as functional, cell-based.
The subject of a further series is TK-10. Put plainly: Cytotoxicity against human TK10 cells. The class given is functional, cell-based.
A further series concerns HT-29. The series is described as follows: Cytotoxicity against human HT-29 cells. The class given is functional, cell-based.
In series [1] the test system is Rattus norvegicus. Put plainly: Induction of quinone reductase activity in rat liver at 22.5 mg/kg, po qd. The class given is functional. The note with it: dose 15.0 mg/kg, in the assay text read “at 15.0 mg/kg” for “at 22.5 mg/kg”. An outline of the steps:
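Oral dosing for 15 days over 3 weeks, then liver QR read as loss of 600 nm absorbance of DCPIP (80 µM) with 0.2 mM NADH, 5 µM FAD, 25 mM Tris–HCl pH 7.4, 6% BSA, 0.01% Tween 20. Specific activity expressed as % change from basal-diet control, n = 5, means ± SE, Student's t-test.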

For series [2], the target named is T1, Quinone oxidoreductase (Homo sapiens) (UniProt Q08257).
T1 sequence (whole entry): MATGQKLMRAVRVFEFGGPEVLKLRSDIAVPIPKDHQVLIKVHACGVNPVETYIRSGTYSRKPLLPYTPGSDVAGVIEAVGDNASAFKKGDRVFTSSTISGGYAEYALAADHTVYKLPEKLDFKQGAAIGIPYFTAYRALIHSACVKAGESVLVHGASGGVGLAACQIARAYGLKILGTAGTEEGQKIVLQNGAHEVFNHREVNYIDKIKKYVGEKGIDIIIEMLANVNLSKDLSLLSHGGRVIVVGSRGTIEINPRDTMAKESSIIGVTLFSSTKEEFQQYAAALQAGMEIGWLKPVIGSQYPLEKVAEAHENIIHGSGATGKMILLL
The series is described as follows: Induction of quinone reductase activity in human MCF7 cells. The class given is cell-based. An outline of the steps: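 QR induction in MCF-7 tumour cells at 40 µM, a level chosen from a flavone dose–response; result given as ratio of QR specific activity, treated/control.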

The subject of series [3] is Liver microsomes. Put plainly: Metabolic stability in rat liver microsome. The class given is ADME. Summed up: (§1)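 Female Wistar rat liver microsomes (100,000 × g pellet) at 1 mg/mL protein with 400 µM flavonoid (DMSO <1%). Incubated 0.5 h at 37 °C, with or without an NADPH-generating system (MgCl2, NADP+, glucose 6-phosphate, G6PDH) in 0.1 M phosphate pH 7.4, 1.5 mM EDTA. Heat-inactivated control included; triplicate; read by UV spectra and chromatography.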
A general note: Microsomes from liver hold many membrane-bound enzymes, among them those of drug oxidation.

Series [4] deals with Liver microsomes. Put plainly: Metabolic stability in rat liver microsome in presence of NADPH. The class given is ADME. An outline of the steps: as §1
Series [5] deals with Rattus norvegicus. The series is described as follows: Induction glutathione-CYP1A1 in rat liver at 15 mg/kg, po qd by EROD assay.
The test system of series [6] is Rattus norvegicus. The series is described as follows: Induction glutathione-S-transferase activity in rat liver at 15 mg/kg, po qd.
In series [7] the test system is Rattus norvegicus. Put plainly: Toxicity in Sprague-Dawley rat assessed as leucocyte level at 10 mg/kg/day, po. The conditions noted are these: in vivo.
In series [8] the test system is Rattus norvegicus. The series is described as follows: Toxicity in Sprague-Dawley rat assessed as change in body weight at 10 mg/kg/day, po. The conditions noted are these: in vivo.
Series [9] has as its system Rattus norvegicus. Put plainly: Toxicity in Sprague-Dawley rat assessed as haemoglobin level at 10 mg/kg/day, po (RVb = 15.1 +/- 4.1 g/L). The conditions noted are these: in vivo.
The test system of series [10] is Rattus norvegicus. The series is described as follows: Toxicity in Sprague-Dawley rat assessed as glutamic-pyruvate level at 10 mg/kg/day, po (RVb = 22.8 +/-13.2 U/L). The conditions noted are these: in vivo.
The subject of series [11] is Rattus norvegicus. Put plainly: Toxicity in Sprague-Dawley rat assessed as glutamic-oxalate transaminase level at 10 mg/kg/day, po (RVb = 71.4 +/- 7.8 U/L). The note with it: in vivo.

`O=C(/C=C/c1ccc(Br)cc1)c1ccccc1O`: the outcome in the series on MCF7, in the series on TK-10 and in the series with HT-29 was inactive. In addition, the Activity with Rattus norvegicus [1] is 128%; with Rattus norvegicus [5], -80%; with Rattus norvegicus [6] it was -30%; in the series on Rattus norvegicus [7] it was 7700 µL⁻¹; with Rattus norvegicus [8] it was “Non-toxic”; in the series on Rattus norvegicus [9], 8.4 g/L. Further, the Activity in the series on Rattus norvegicus [10] is recorded as 26 U/L; in the series on Rattus norvegicus [11], 61.7 U/L. For the same compound, the outcome in [2] was Active. The Stability result in the series on Liver microsomes [3] and with Liver microsomes [4] was “Stable” in each case.
